Published values gathered from unrelated publications.
In brackets after ≈: the same amount, converted by molar mass.

SMILES	target or system	assay	test system	setting	endpoint	result
O=C(NCCc1ccccn1)c1ccc(-c2nc3ccc4[nH]ncc4c3c3c2CCCC3)cc1	K562	cell growth or viability, resazurin	–	72 h	GI50	8.4 µM
Cc1ccc2[nH]nc(-c3nnc(Nc4ccc(F)cc4)s3)c2c1	Staphylococcus epidermidis	microbial growth	ATCC12228	–	MIC	123 µg/mL (≈ 377 µM)
O=C(CCCCCCC(=O)Nc1ccccc1)NO	OCI-Ly1	cell growth or viability, ATP luminescence	–	1 µM, 5 days	viability	50.5%
C=C[C@]1(C)C[C@@H](OC(=O)CS[C@@H]2C[C@H]3CC[C@@H](C2)N3C)[C@]2(C)[C@H](C)CC[C@]3(CCC(=O)[C@H]32)[C@@H](C)[C@@H]1O	Staphylococcus epidermidis	microbial growth	MRSE	clinical isolate	MIC90	0.0625 µg/mL
CCCCCCCCCCCCCCCCCCOc1cccc(CC(=O)OCC[N+](CC)(CC)CC)c1	HOP-92	cell growth or viability, SRB	–	10 µM	inhibition	47.7%
Cc1n[nH]c2ccc3nc(-c4ccc(C(=O)NCCN(C)C)nc4)c4c(c3c12)CCCCC4	K562	cell growth or viability, resazurin	–	72 h	GI50	8.5 µM
O=C(CCCCCCSc1ccc2ccccc2c1)NO	OCI-Ly1	cell growth or viability, ATP luminescence	–	0.5 µM, 5 days	viability	173%
CCCCCCCCCCCCCCCCCCOc1ccc(CC(=O)OCC[N+](CC)(CC)CC)cc1	HOP-92	cell growth or viability, SRB	–	10 µM	inhibition	13.3%
O=C(NCCN1CCCCC1)c1ccc(-c2nc3ccc4[nH]ncc4c3c3c2CCCC3)cc1	K562	cell growth or viability, resazurin	–	72 h	GI50	7.5 µM
O=C(/C=C/c1cccc(C(=O)NO)c1)NO	OCI-Ly1	cell growth or viability, ATP luminescence	–	1 µM, 5 days	viability	72.5%
Cc1cc(O)cc(Nc2nnc(-c3n[nH]c4ccc(C)cc34)s2)c1	Staphylococcus epidermidis	microbial growth	ATCC12228	–	MIC	201 µg/mL (≈ 596 µM)
CC1(C)S[C@@H]2[C@H](NC(=O)[C@H](N)c3ccccc3)C(=O)N2[C@H]1C(=O)O	Staphylococcus epidermidis	microbial growth	–	clinical isolate	MIC50	8 µg/mL (≈ 22.9 µM)
Cc1ccc2[nH]nc(-c3nnc(Nc4ccc(O)cc4)s3)c2c1	Staphylococcus epidermidis	microbial growth	ATCC12228	–	MIC	140 µg/mL (≈ 432 µM)
O=C(NCCN1CCCC1)c1ccc(-c2nc3ccc4[nH]ncc4c3c3c2CCCC3)cc1	K562	cell growth or viability, resazurin	–	72 h	GI50	2.7 µM
CCCCCCCCCCCCCCCCCCOc1ccc(CC(=O)OCC[N+]2(C)CCCCC2)cc1	HOP-92	cell growth or viability, SRB	–	10 µM	inhibition	2.18%
Cc1n[nH]c2ccc3nc(-c4ccc(C(=O)NCCN(C)C)cc4)c4c(c3c12)CCC(C)(C)C4	K562	cell growth or viability, resazurin	–	72 h	GI50	6.4 µM
CC[C@H]1OC(=O)[C@H](C)[C@@H](O[C@H]2C[C@@](C)(OC)[C@@H](O)[C@H](C)O2)[C@H](C)[C@@H](O[C@@H]2O[C@H](C)C[C@H](N(C)C)[C@H]2O)[C@](C)(O)C[C@@H](C)CN(C)[C@H](C)[C@@H](O)[C@]1(C)O	Staphylococcus epidermidis	microbial growth	ATCC12228	–	MIC	< 98 µg/mL
CCCCCCCCCCCCCCCCCCOc1cccc(CC(=O)OCC[N+]2(C)CCCCC2)c1	HOP-92	cell growth or viability, SRB	–	10 µM	inhibition	19%

SMILES	target or system	assay	test system	setting	endpoint	result
O=C(NO)c1ccc(CC(=O)N(CCO)c2ccccc2)cc1	OCI-Ly1	cell growth or viability, ATP luminescence	–	1 µM, 5 days	viability	74.7%
COc1c(N2C[C@@H]3CCCN[C@@H]3C2)c(F)cc2c(=O)c(C(=O)O)cn(C3CC3)c12	Staphylococcus epidermidis	microbial growth, broth dilution	–	clinical isolate	MIC50	0.5 µg/mL (≈ 1.25 µM)
Cc1ccc2[nH]nc(-c3nnc(Nc4ccc(C(F)(F)F)cc4)s3)c2c1	Staphylococcus epidermidis	microbial growth	ATCC12228	–	MIC	123 µg/mL (≈ 327 µM)
CCc1nc(C(N)=O)c(Nc2ccc(N3CCC(N4CCN(C)CC4)CC3)c(OC)c2)nc1NC1CCOCC1	K562	cell growth or viability, resazurin	–	72 h	GI50	2.3 µM
O=C(Nc1cccc(Br)c1)c1cccc(S(=O)(=O)N2CCCCCC2)c1	OCI-Ly1	cell growth or viability, ATP luminescence	–	0.1 µM, 5 days	viability	178%
CCCCCCCCCCCCCCCCCCOc1ccccc1CC(=O)OCCC[N+](C)(C)C	HOP-62	cell growth or viability, SRB	–	10 µM	inhibition	32.9%
CC[C@H]1OC(=O)[C@H](C)[C@@H](O[C@H]2C[C@@](C)(OC)[C@@H](O)[C@H](C)O2)[C@H](C)[C@@H](O[C@@H]2O[C@H](C)C[C@H](N(C)C)[C@H]2O)[C@](C)(O)C[C@@H](C)/C(=N\OCOCCOC)[C@H](C)[C@@H](O)[C@]1(C)O	Staphylococcus epidermidis	microbial growth	–	clinical isolate	MIC50	32 µg/mL (≈ 38.2 µM)
Cc1c2c(nn1C)CSCc1cc(n(C)n1)CSc1cc(c3ccccc3c1)OCCCc1c(C(=O)O)n(C)c3c-2c(Cl)ccc13	Staphylococcus epidermidis	microbial growth, broth dilution	–	clinical isolate	MIC90	12.5 µM
CC(=O)OC[C@H]1O[C@@H](n2cnc(N)nc2=O)[C@H](OC(C)=O)[C@@H]1OC(C)=O	OCI-Ly1	cell growth or viability, ATP luminescence	–	0.1 µM, 5 days	viability	177%
CCCCCCCCCCCCCCCCCCOc1ccccc1CC(=O)OCC[N+]1(C)CCCCC1	HOP-62	cell growth or viability, SRB	–	10 µM	inhibition	30%
CN(C)CCNC(=O)c1ccc(-c2nc3ccc4[nH]ncc4c3c3c2CCCC3)c(F)c1	K562	cell growth or viability, resazurin	–	72 h	GI50	1.1 µM
O=C(Nc1ccc(Cl)cc1)C1CCCN(C(=O)c2cc(C(F)(F)F)cc(C(F)(F)F)c2)C1 (racemic)	OCI-Ly1	cell growth or viability, ATP luminescence	–	0.5 µM, 5 days	viability	137%
CN(C)CCNC(=O)c1ccc(-c2nc3ccc4[nH]ncc4c3c3c2CCCC3)s1	K562	cell growth or viability, resazurin	–	72 h	GI50	0.805 µM
CCCCCCCCCCCCCCCCCCOc1cccc(CC(=O)OCC[N+]2(C)CCOCC2)c1	HOP-62	cell growth or viability, SRB	–	10 µM	inhibition	9.38%
CC(=O)NC[C@H]1CN(c2ccc(N3CCOCC3)c(F)c2)C(=O)O1	Staphylococcus epidermidis	microbial growth	MRSE	clinical isolate	MIC90	2 µg/mL
CCCCCCCCCCCCCCCCCCOc1cccc(CC(=O)OCC[N+](C)(C)C)c1	HOP-92	cell growth or viability, SRB	–	10 µM	inhibition	12.2%
CN[C@H](CC(C)C)C(=O)N[C@H]1C(=O)N[C@@H](CC(N)=O)C(=O)N[C@H]2C(=O)N[C@H]3C(=O)N[C@H](C(=O)N[C@H](C(=O)O)c4cc(O)cc(O)c4-c4cc3ccc4O)[C@H](O)c3ccc(c(Cl)c3)Oc3cc2cc(c3O[C@@H]2O[C@H](CO)[C@@H](O)[C@H](O)[C@H]2O[C@H]2C[C@](C)(N)[C@H](O)[C@H](C)O2)Oc2ccc(cc2Cl)[C@H]1O	Staphylococcus epidermidis	microbial growth	–	clinical isolate	MIC50	0.5 µg/mL (≈ 0.345 µM)
